Screening data: PubChem BioAssay, The Scripps Research Institute Molecular Screening Center
PAFAH1B3 inh – PAFAH1B3 (human) inhibition; Q15102; inhibition, % at 3.39 µM; AID 492972; recombinant PAFAH1B3, FP-rhodamine probe, fluorescence polarization; 340,000 tested, 0.28% active;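 active = inhibition above the screen-wide average of all tested compounds plus 3 SD, cut at about 25% in these data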
Target sequence (Q15102 whole entry, looked up): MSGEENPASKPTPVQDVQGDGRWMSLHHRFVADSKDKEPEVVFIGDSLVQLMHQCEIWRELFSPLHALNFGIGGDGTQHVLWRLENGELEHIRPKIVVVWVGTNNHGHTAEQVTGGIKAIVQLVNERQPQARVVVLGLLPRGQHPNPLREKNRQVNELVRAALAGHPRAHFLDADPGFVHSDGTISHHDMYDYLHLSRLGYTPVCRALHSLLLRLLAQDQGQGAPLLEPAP
mABHD4 FP – inhibits mouse alpha/beta hydrolase domain 4. inhibition, % at 8.92 µM. AID 720543. purified mABHD4, FP-Rh probe fluorescence polarization. 370,000 tested, 0.54% active. Q8VD66;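 active = inhibition exceeding the mean over every tested compound plus 3 SD, cut at about 30% in these data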
Target sequence (Q8VD66 whole entry, looked up, the tested form may be a part): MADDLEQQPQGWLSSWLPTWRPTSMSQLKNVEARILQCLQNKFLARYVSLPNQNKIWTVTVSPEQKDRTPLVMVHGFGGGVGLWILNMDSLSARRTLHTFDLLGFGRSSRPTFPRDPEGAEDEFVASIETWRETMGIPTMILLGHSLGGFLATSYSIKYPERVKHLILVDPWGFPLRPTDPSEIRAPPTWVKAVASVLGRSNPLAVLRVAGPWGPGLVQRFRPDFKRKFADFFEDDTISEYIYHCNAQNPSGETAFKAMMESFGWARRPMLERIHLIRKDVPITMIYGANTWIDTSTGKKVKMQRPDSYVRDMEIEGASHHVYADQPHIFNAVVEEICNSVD
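Doses – 8.92 µM, single dose · Material – wild-type mouse ABHD4 protein · Replication – single well per compound (singlicate) · Measure – percent inhibition of probe binding, normalized to plate controls · Schedule – 45 min compound pre-incubation plus 60 min probe step, 25 °C · Detection – fluorescence polarization with parallel and perpendicular emission, 525/598 nm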
HTRA1 inh – blocks human HTRA1 serine peptidase | Q92743 | recombinant HTRA1, FP-rhodamine activity-based probe, fluorescence polarization | inhibition, % at 5.96 µM | 340,000 tested, 0.5% active | AID 504803; in the data active = inhibition above about 36%
PAFAH2 inh – PAFAH2 (human) inhibition. 340,000 tested, 0.99% active. recombinant PAFAH2, FP-rhodamine activity probe, fluorescence polarization. inhibition, % at 3.39 µM. Q99487;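 active = inhibition above the mean over all tested compounds plus 3 SD, cut at about 30% in these data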;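 also: inhibitors block probe labeling of enzyme so polarization drops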
pPAFAH FP inh – inhibitors of human plasma PAF acetylhydrolase (pPAFAH) | Q13093 | inhibition, % at 3.39 µM | recombinant pPAFAH, FP-rhodamine probe fluorescence polarization | 330,000 tested, 1.5% active;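 active = inhibition above the mean inhibition across the screen plus 3 SD, cut at about 25% in these data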;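 also: inhibitors block binding of the rhodamine activity-based probe so polarization drops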
PAFAH1B2 inh – inhibitors of human PAFAH1B2. P68402. recombinant PAFAH1B2, FP-rhodamine activity probe, fluorescence polarization. inhibition, % at 3.39 µM. 340,000 tested, 1.2% active. AID 492953;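 active = inhibition above the mean of all tested compounds plus 3 SD, cut at about 24% in these data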
PAFAH2 FP conf – confirmation of human PAFAH2 inhibitors; inhibition, % at 3.39 µM; recombinant PAFAH2, FP-rhodamine activity probe, fluorescence polarization; AID 493030; 2,300 tested, 65% active; shares compounds with PAFAH2 inh;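 active = mean inhibition over three repeats above a set limit taken from the earlier primary screen, cut at about 30% in these data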;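 also: inhibitor blocks binding of rhodamine activity probe so polarization falls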
Hits are given with their value. This is a sample that favours compounds with a hit; in the whole collection about 2.8% have one here.

What do the screens show for `C[C@@H]1/C=C/CC(=O)N[C@H](c2ccccc2)[C@H](C)/C=C/CC(=O)N[C@@H]1c1ccccc1`?
mABHD4 FP: inactive

How did S=C(Nc1ccccc1)Nc1ccccn1 do in these assays?
mABHD4 FP: inactive; HTRA1 inh: inactive

What do the screens show for `COc1ccc(OC)c(Nc2nc(-c3cccs3)cs2)c1`?
PAFAH1B3 inh: inactive; mABHD4 FP: inactive; HTRA1 inh: inactive; PAFAH2 inh: inactive; pPAFAH FP inh: inactive; PAFAH1B2 inh: inactive

Results for COc1ccc(OC)c(/C=C/C(=O)OCC(=O)NC2CCCCCCC2)c1 ?
PAFAH1B3 inh: inactive; mABHD4 FP: inactive; HTRA1 inh: inactive; PAFAH2 inh: 90; pPAFAH FP inh: inactive; PAFAH1B2 inh: inactive; PAFAH2 FP conf: 86

How did COCCN(C(=S)Nc1c(C)cccc1C)C(C)c1cccs1 (stereo unspecified) do in these assays?
PAFAH1B3 inh: inactive; mABHD4 FP: inactive; HTRA1 inh: inactive; PAFAH2 inh: 51; pPAFAH FP inh: inactive; PAFAH1B2 inh: inactive; PAFAH2 FP conf: 39

Results for CN(C)S(=O)(=O)c1cccc(NC(=O)COC(=O)/C=C/c2ccco2)c1 ?
PAFAH1B3 inh: inactive; mABHD4 FP: inactive; HTRA1 inh: inactive; PAFAH2 inh: 55; pPAFAH FP inh: inactive; PAFAH1B2 inh: inactive; PAFAH2 FP conf: 47

Results for CCOC(=O)N1CCN(C(=O)C[C@H]2C(=O)N(CCCOC)C3=CCCCC[C@]32C(=O)OC)CC1 ?
mABHD4 FP: inactive

Results for O=C(N/N=C/C1CC=CCC1)c1ccc(O)cc1O (stereo unspecified) ?
PAFAH1B3 inh: inactive; mABHD4 FP: inactive; HTRA1 inh: inactive; PAFAH2 inh: inactive; pPAFAH FP inh: inactive; PAFAH1B2 inh: inactive

What do the screens show for `COc1ccc(C(=O)OCC(=O)NCC2CCCCC2)cc1F`?
PAFAH1B3 inh: inactive; mABHD4 FP: inactive; HTRA1 inh: inactive; PAFAH2 inh: 84.9; PAFAH1B2 inh: inactive; PAFAH2 FP conf: 72.1

Results for Cc1ccc(C(=O)OCC(=O)Nc2cc(S(C)(=O)=O)ccc2Cl)cc1S(=O)(=O)N1CCCCC1 ?
PAFAH1B3 inh: inactive; mABHD4 FP: inactive; HTRA1 inh: inactive; PAFAH2 inh: 64.1; pPAFAH FP inh: inactive; PAFAH1B2 inh: inactive; PAFAH2 FP conf: 54.4

Results for CC(=O)c1cccc(NC(=O)COC(=O)c2ccccc2C)c1 ?
PAFAH1B3 inh: inactive; mABHD4 FP: inactive; HTRA1 inh: inactive; PAFAH2 inh: 62.6; pPAFAH FP inh: inactive; PAFAH1B2 inh: inactive; PAFAH2 FP conf: 61.8

Results for O=C(COC(=O)c1c(F)cccc1Cl)NCC1CCCCC1 ?
PAFAH1B3 inh: inactive; mABHD4 FP: inactive; HTRA1 inh: inactive; PAFAH2 inh: 60; pPAFAH FP inh: inactive; PAFAH1B2 inh: inactive; PAFAH2 FP conf: 43

What do the screens show for `O=C(NC1CC1)c1cc(Cl)nc2ccccc12`?
PAFAH1B3 inh: inactive; mABHD4 FP: inactive; HTRA1 inh: inactive; PAFAH2 inh: inactive; PAFAH1B2 inh: inactive

Results for Cc1ccccc1NC(=S)NCc1ccc2c(c1)cc(C)n2C ?
PAFAH1B3 inh: inactive; mABHD4 FP: inactive; HTRA1 inh: inactive; PAFAH2 inh: inactive; pPAFAH FP inh: inactive; PAFAH1B2 inh: inactive

How did O=c1c2c(nc3nc(Cc4ccccc4)[nH]n13)CCC2 do in these assays?
PAFAH1B3 inh: inactive; mABHD4 FP: inactive; HTRA1 inh: inactive; PAFAH2 inh: 67.3; pPAFAH FP inh: inactive; PAFAH1B2 inh: inactive; PAFAH2 FP conf: 59.3

What do the screens show for `Cc1ccc(C(=O)c2ccccc2C(=O)OCC(=O)NC(=O)NC(C)(C)C)cc1`?
PAFAH1B3 inh: inactive; mABHD4 FP: inactive; HTRA1 inh: inactive; PAFAH2 inh: inactive; pPAFAH FP inh: inactive; PAFAH1B2 inh: inactive

How did O=C1c2cccnc2C(Nc2ccc(Cl)cc2)N1Cc1cccs1 (stereo unspecified) do in these assays?
PAFAH1B3 inh: inactive; mABHD4 FP: inactive; HTRA1 inh: inactive; PAFAH2 inh: inactive; pPAFAH FP inh: inactive; PAFAH1B2 inh: inactive

What do the screens show for `COc1cccc(/C=C/C(=O)OCC(=O)Nc2cc(S(=O)(=O)N3CCOCC3)ccc2C)c1`?
PAFAH1B3 inh: inactive; mABHD4 FP: inactive; HTRA1 inh: inactive; PAFAH2 inh: 55; pPAFAH FP inh: inactive; PAFAH1B2 inh: inactive; PAFAH2 FP conf: 42

How did O=C(O)[C@H](Cc1ccccc1)NC(=O)C(c1ccccc1)(c1ccccc1)c1ccccc1 do in these assays?
PAFAH1B3 inh: inactive; mABHD4 FP: inactive; HTRA1 inh: inactive; PAFAH2 inh: inactive; pPAFAH FP inh: inactive; PAFAH1B2 inh: inactive

How did O=C(CCC1CCCC1)NNC(=O)COc1ccc(Br)cc1 do in these assays?
PAFAH1B3 inh: inactive; mABHD4 FP: inactive; HTRA1 inh: inactive; PAFAH2 inh: 35.0; pPAFAH FP inh: inactive; PAFAH1B2 inh: inactive; PAFAH2 FP conf: inactive

Results for Cc1ccc(C(=O)OCC(=O)N2CCc3ccccc32)cc1 ?
PAFAH1B3 inh: inactive; mABHD4 FP: inactive; HTRA1 inh: inactive; PAFAH2 inh: 63; pPAFAH FP inh: inactive; PAFAH1B2 inh: inactive; PAFAH2 FP conf: 63

Results for O=C(COC(=O)c1ccc(Br)cc1)NCCC1=CCCCC1 ?
PAFAH1B3 inh: inactive; mABHD4 FP: inactive; HTRA1 inh: inactive; PAFAH2 inh: 31; pPAFAH FP inh: inactive; PAFAH1B2 inh: inactive; PAFAH2 FP conf: 32

Results for Cc1ccc2nc(-c3ccccc3O)c(Nc3ccc4c(c3)OCCO4)n2c1 ?
PAFAH1B3 inh: inactive; mABHD4 FP: inactive; HTRA1 inh: inactive; PAFAH2 inh: inactive; pPAFAH FP inh: inactive; PAFAH1B2 inh: inactive

Results for O=C1C[C@@H](c2ccccc2)N=C2N(Cc3ccc4c(c3)OCO4)C/C(=C/c3ccccc3)N12 ?
mABHD4 FP: inactive

What do the screens show for `COc1ccc(S[C@]2(C(=O)N(C)C)CC(=O)N(C(=O)CCc3ccccc3)[C@@H]2c2ccc(OC)cc2)cc1`?
mABHD4 FP: inactive

Results for C=CCNC(=O)c1onc(CSc2cc(C)cc(C)c2)c1C(=O)O ?
PAFAH1B3 inh: inactive; mABHD4 FP: inactive; HTRA1 inh: inactive; PAFAH2 inh: 37.8; pPAFAH FP inh: inactive; PAFAH1B2 inh: inactive; PAFAH2 FP conf: inactive

How did CCn1c(COc2ccc(C)cc2)nnc1SCC(=O)Nc1ccc(Oc2ccccc2)cc1 do in these assays?
mABHD4 FP: inactive

How did C=CCN1C(=O)[C@@H](CC(=O)N2CCCC2)[C@]2(C(=O)OCC)CCCCC/C=C/12 do in these assays?
mABHD4 FP: inactive

Results for Fc1ccc(-c2cc(-c3nnc4sc(Cc5cccs5)nn34)[nH]n2)cc1 ?
mABHD4 FP: inactive

What do the screens show for `CCOc1ncccc1C(=O)OCC(=O)Nc1cccc(S(N)(=O)=O)c1`?
PAFAH1B3 inh: inactive; mABHD4 FP: inactive; HTRA1 inh: inactive; PAFAH2 inh: 33.5; pPAFAH FP inh: inactive; PAFAH1B2 inh: inactive; PAFAH2 FP conf: inactive
